Results of several laboratories.
Protocols differ between the studies behind these lines.
FGFR3: Fibroblast growth factor receptor 3 (FGFR3, Homo sapiens, UniProt P22607)
FGFR3 G697C: Fibroblast growth factor receptor 3 (FGFR3, Homo sapiens, UniProt P22607, G697C)

Structure (SMILES)	target	assay	setting	remaining binding [%]
C[C@@H]1CN(c2ccc3ncc(-c4ccc5[nH]nc(C6CC6)c5c4)n3n2)C[C@H](C)O1	FGFR3	binding, competition with immobilised ligand	0.5 µM	100
CCC(=O)N[C@H]1CC[C@@H](C(=O)N(C)c2ccc(-c3nc4ccccc4o3)cc2)C1	FGFR3 G697C	cell-free assay, competition with immobilised ligand	1 µM	100
COc1ccnn2ncc(-c3ccnc(N(C)C)n3)c12	FGFR3 G697C	binding	1 µM	100
Nc1ncc2c(n1)-c1c([nH]c3ccc(C#CC4CC4)cc13)CCCC2	FGFR3	binding, competition with immobilised ligand	1 µM	95
C=CC(=O)N1CCC(C(=O)NCC(=O)N2CCN(c3nc(-c4cnc(N)nc4C(F)F)nc(N4CCOCC4)n3)CC2)CC1	FGFR3 G697C	binding, competition with immobilised ligand	1 µM	99
O=C(NCC1CCOCC1)c1n[nH]cc1NC(=O)c1c(F)cccc1F	FGFR3	binding, competition with immobilised ligand	1 µM	100
N[C@H]1CCN(c2nccc(-c3cnn4ncccc34)n2)C1	FGFR3 G697C	binding	1 µM	100
O=C(NCCCN1CCOCC1)c1ccc(Nc2nccc(-c3cc4ccccc4s3)n2)cc1	FGFR3 G697C	binding, competition with immobilised ligand	1 µM	79
CCN1CCN(Cc2ccc(C(=O)Nc3ccc(C)c(Oc4ccc5c(c4)CC(=O)N5)c3)cc2C(F)(F)F)CC1	FGFR3 G697C	binding, competition with immobilised ligand	1 µM	88
O=C(NCCCN1CCOCC1)c1ccc(Nc2ncc(Cl)c(-c3ccc(Cl)s3)n2)cc1	FGFR3 G697C	binding, competition with immobilised ligand	1 µM	32
C[C@@H]1CCN(c2nccc(-c3cnn4ncccc34)n2)C1	FGFR3 G697C	binding	1 µM	100
CSc1cccnc1N1CCN(Cc2nc3ccccc3[nH]2)CC1	FGFR3 G697C	cell-free assay, competition with immobilised ligand	1 µM	100
CNC(=O)[C@@H]1CC[C@@H](n2c(-c3ccc4cnccc4c3)nc3ccc(C(=O)NCc4cccc(C(N)=O)c4)cc32)C1	FGFR3	binding, competition with immobilised ligand	1 µM	100
COc1ccc2cc(OCC3(C(=O)O)CN(C(=O)c4ccc(F)cc4)C3)ccc2c1	FGFR3 G697C	cell-free assay, competition with immobilised ligand	1 µM	88
c1cnn2ncc(-c3ccnc(N4CCC45COC5)n3)c2c1	FGFR3 G697C	binding	1 µM	86
CO[C@@H](C)c1c(Nc2ccc([C@H](N(C)C(=O)C3CCS(=O)(=O)CC3)C(F)(F)F)cc2)cnc2cc(Cl)nn12	FGFR3 G697C	cell-free assay, competition with immobilised ligand	1 µM	86
Cc1cnn2ncc(-c3ccnc(N(C)C)n3)c2c1	FGFR3 G697C	binding	1 µM	82
O=C1NC(c2ccccn2)Sc2ccccc21 (centres unmarked)	FGFR3	cell-free assay, competition with immobilised ligand	1 µM	97
c1cncc(-c2cccc(Nc3nccc(NC4CCCCC4)n3)c2)c1	FGFR3	binding, competition with immobilised ligand	10 µM	60
Cn1nc(C(=O)NCc2ccc(C(=O)O)cc2)cc1-c1ccc2[nH]ccc2c1	FGFR3 G697C	cell-free assay, competition with immobilised ligand	0.1 µM	82
CN(CCCC(F)(F)F)c1nccc(-c2cnn3ncccc23)n1	FGFR3 G697C	binding	1 µM	86
CCCCN(CCCC)C(=O)CN1C[C@@H](c2cc(OC)c3c(c2)OCO3)[C@H](C(=O)O)[C@H]1CC(C)(C)CCC	FGFR3	cell-free assay, competition with immobilised ligand	1 µM	88.5
O=C(c1ccc(Nc2nccc(-c3cc4ccccc4s3)n2)cc1)N1CCC(N2CCCC2)CC1	FGFR3 G697C	binding, competition with immobilised ligand	1 µM	77
